Screening data as filed in PubChem BioAssay.
An excerpt weighted towards active compounds, which were near 3.5% of everything screened.
MEKK2wt PB1 HTS = raises or lowers MEK5 binding to wildtype human MEKK2 PB1 domain. Q9Y2U5. binding response (% of control), % at 10 µM. bead flow cytometry, Alexa488-MEK5 binding to MEKK2 WT; actives lie on both sides. 290,000 tested, 1.1% active; in the data active = binding response below about 67% or above about 130%
ABCG2 inh = inhibitors of human ABCG2 transporter, ABCB1 counter-screen; 190,000 tested, 0.1% active; AID 1325; inhibition, % at 6.6 µM; IgMXP3 cells, JC-1 efflux, flow cytometry;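 active = inhibition above 80%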;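 also: 0% = DMSO and 100% = nicardipine control wells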
Target sequence (Q9UNQ0 whole entry, looked up): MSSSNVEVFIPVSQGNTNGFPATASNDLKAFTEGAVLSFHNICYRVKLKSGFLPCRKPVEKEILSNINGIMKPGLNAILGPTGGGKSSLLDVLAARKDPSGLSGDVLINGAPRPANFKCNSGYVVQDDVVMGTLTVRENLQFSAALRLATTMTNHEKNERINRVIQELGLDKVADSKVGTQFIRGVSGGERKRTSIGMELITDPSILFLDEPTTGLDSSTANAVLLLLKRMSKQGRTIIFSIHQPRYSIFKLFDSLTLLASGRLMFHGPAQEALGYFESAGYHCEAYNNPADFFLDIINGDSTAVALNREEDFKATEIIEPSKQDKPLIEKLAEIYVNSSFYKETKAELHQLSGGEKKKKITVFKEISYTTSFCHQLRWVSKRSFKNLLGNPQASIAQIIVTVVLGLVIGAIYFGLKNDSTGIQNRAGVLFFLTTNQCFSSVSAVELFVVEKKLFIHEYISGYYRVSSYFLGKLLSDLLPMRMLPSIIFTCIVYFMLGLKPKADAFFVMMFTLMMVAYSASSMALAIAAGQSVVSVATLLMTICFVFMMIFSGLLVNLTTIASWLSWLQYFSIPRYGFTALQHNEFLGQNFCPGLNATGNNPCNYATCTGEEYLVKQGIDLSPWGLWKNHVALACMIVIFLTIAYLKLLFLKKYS
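Test system: IgMXP3 (ABCG2) plus far-red-tagged CCRF-Adr (ABCB1) cells. Reagent: JC-1 dye as substrate. Timing: 10 min exposure at 25 °C with rotation, no wash. Measured by: flow cytometric JC-1 green MFI at 530 nm. Read-out: percent efflux inhibition, scaled nicardipine 100% to DMSO 0%. Control set: nicardipine and DMSO wells.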
MEKK3 PB1 HTS = raises or lowers MEK5 binding to the human MEKK3 PB1 domain; AID 1529; bead-based flow cytometry, Alexa488-MEK5 binding to MEKK3; actives lie on both sides; 0 = blocked by unlabeled MEK5, 100 = vehicle; binding response (% of control), % at 10 µM; 290,000 tested, 1.4% active; Q99759;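 active = binding response more than 3 SD above or below the average of its plate-row segment, actives on both sides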;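 also: Alexa488 bead fluorescence after subtracting the streptavidin-only scavenger bead signal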
ABCB1 block = human ABCB1 inhibition, ABCG2 as counter-screen; P08183; CCRF-Adr cells, JC-1 efflux, flow cytometry; inhibition, % at 6.6 µM; 190,000 tested, 0.067% active; AID 1326; in the data active = inhibition above about 40%;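 also: 0% = vehicle and 100% = reference inhibitor; higher value means more JC-1 retained so stronger ABCB1 efflux block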
MEKK2 mut-MEK5 = signal of MEK5 binding to mutant human MEKK2 PB1 domain; bead flow cytometry, Alexa488-MEK5 binding to MEKK2 mutant; 290,000 tested, 0.35% active; percent response, % at 10 µM; in the data active = percent response above about 24%, passing the limit was not always enough
WT yeast gro inh = growth inhibition of WT yeast, mitochondrial fusion screen | mitochondrial fusion phenotypic screen, WT strain | inhibition, % at 10 µM | 190,000 tested, 2.1% active | AID 1362; in the data active = inhibition above about 58%; tested in S. cerevisiae
MEKK2wt confirm = raises or lowers MEK5 binding to wildtype human MEKK2, retest. shares compounds with MEKK3 PB1 HTS. bead flow cytometry, Alexa488-MEK5 binding to MEKK2 WT; actives lie on both sides. binding response (% of control), % at 10 µM. 5,900 tested, 2.4% active. AID 1892; in the data active = binding response below about 16% or above about 210%; inactive = in between
MEKK2mut confirm = signal of MEK5 binding to mutant human MEKK2, retest; shares compounds with MEKK3 PB1 HTS; bead flow cytometry, Alexa488-MEK5 binding to MEKK2 mutant; percent response, % at 10 µM; 5,900 tested, 2% active; in the data active = percent response mostly above about 71%, no sharp cut-off; inactive = mostly below about 38%;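 also: higher means compound restores mutant binding toward wildtype level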
MEKK3 confirm = MEKK3-MEK5 PB1 inhibition, single concentration confirmation; shares compounds with MEKK3 PB1 HTS; bead flow cytometry, Alexa488-MEK5 binding to MEKK3; active compounds read low; binding response (% of control), % at 10 µM; 5,900 tested, 1.8% active; AID 1894;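 active = binding response below 72% of control, or above a set upper limit, though filed actives all read lower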;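 also: 100% = DMSO only wells and 0% = binding blocked by excess unlabeled MEK5; lower values mean stronger disruption of MEK5 binding to MEKK3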
* hit, by the source's call; / = not tested or not shown; [ ] = remark or other dose.

SMILES | MEKK2wt PB1 HTS | ABCG2 inh | MEKK3 PB1 HTS | ABCB1 block | MEKK2 mut-MEK5 | WT yeast gro inh | MEKK2wt confirm | MEKK2mut confirm | MEKK3 confirm
COc1ccc(CC(=O)N2CCN(C(=O)Cc3ccc(OC)cc3)CC2)cc1 | / | 3 | / | 1 | / | 10 | / | / | /
C#CCOCCOCCOCCNc1nc(N2CCN(C(=O)[C@H]([C@@H](C)CC)n3cc([C@@H](N)CC(C)C)nn3)CC2)nc(N2CCN(C(=O)[C@H](Cc3cc4ccccc4[nH]3)n3cc([C@@H](N)Cc4ccc(O)cc4)nn3)CC2)n1 | 270* | -2 | 115 | -1 | 128* | 0 | 226* | 68 | 108
O=C(O)CCc1ccc(S(=O)(=O)Nc2ccc(OCc3ccccc3)cc2)cc1 | 100 | / | 104 | / | 1 | / | / | / | /
COc1ccc(NC(=S)NNS(=O)(=O)c2ccc3ccccc3c2)c(OC)c1 | 99 | 0 | 102 | 0 | -1 | -8 | / | / | /
CN1CCN(c2ccc(Cl)cc2NC(=O)c2cccc(S(=O)(=O)N(C)C)c2)CC1 | 126 | 6 | 105 | 1 | 19 | 9 | / | / | /
O=c1c2c3c(sc2nc2n1CCCC2)CCC3 | 80 | 3 | 72*[inhibitor] | 0 | -13 | 13 | 99 | -6 | 100
COc1ccc(C2C(C(=O)N3CCCCC3)CC(=O)N2c2ccc(OC)cc2)cc1 (stereo not drawn) | 118 | -5 | 127* | 0 | 4 | -32 | 95 | -8 | 95
CC(C)NS(=O)(=O)c1ccc(NC(=O)C(C)Oc2ccc(C(=O)c3ccccc3)cc2)cc1 (stereo not drawn) | 100 | 13 | 147* | 3 | -1 | -11 | 97 | -9 | 102
Cc1c(C(=O)NC2CCCc3ccccc32)oc2ccc(S(=O)(=O)N3CCOCC3)cc12 (stereo not drawn) | 84 | -2 | 82*[inhibitor] | 0 | -3 | -11 | 101 | 0 | 101
O=C(NCc1cccnc1)c1ccc(Cn2cc(C(F)(F)F)ccc2=O)cc1 | 81 | 4 | 69*[inhibitor] | 1 | -32 | 13 | 97 | 0 | 97
CSc1ccccc1NC(=O)CN(c1cccc(C)c1)S(C)(=O)=O | 81 | 29 | 67*[inhibitor] | 2 | -11 | 0 | 98 | -7 | 98
COc1cc(/C=N/NC(=O)c2sc(N)c(C#N)c2C)ccc1O | 104 | 3 | 106 | 0 | 7 | 13 | / | / | /
C=CCNC(=O)/C=C/c1cccs1 | 112 | 2 | 135* | 1 | -1 | 15 | 115 | 17 | 108
O=C(CC12CC3CC(CC(C3)C1)C2)NCC(c1ccc(F)cc1)N1CCOCC1 (stereo not drawn) | 95 | 1 | 94 | 0 | -2 | 2 | / | / | /
CCCCC(=O)NC(=S)Nc1cccc(Cl)c1N1CCCCC1 | 108 | 1 | 106 | 0 | 2 | 10 | / | / | /
O=C(O)c1ccc2c(=O)n3c(nc2c1)/C(=C/c1ccccc1Br)CC3 | 107 | / | 106 | / | 2 | / | / | / | /
CCCCCn1c(=O)[nH]c2cc(C(=O)NCCN3CCCCC3C)ccc2c1=O (stereo not drawn) | 111 | / | 101 | / | 1 | / | / | / | /
N#C/C(=C\c1ccc(N2CCOCC2)cc1)c1ccccc1 | 100 | 14 | 137* | 1 | 0 | 18 | 102 | 2 | 101
CCOc1cc(CNC2CCCC2)cc(Cl)c1OCc1ccc(F)cc1 | 144* | 1 | 101 | 0 | 14 | 54 | 149 | 26 | 97
CCCC(=O)Nc1sc2c(c1C(=O)OCC)CC(C)(C)OC2 | 83 | 2 | 87 | 0 | -8 | -3 | / | / | /
O=c1cc(N2CCCC2)c2ccccc2o1 | / | 4 | 1.0*[inhibitor] | 1 | -33 | -13 | 104 | -3 | 103
CC(=O)c1ccc[n+](CC(=O)NC(C)c2ccccc2)c1 (stereo not drawn) | 104 | / | 102 | / | 3 | / | / | / | /
O=C(NCc1ccccn1)c1ccc(Cn2c(=S)[nH]c3ccc(Br)cc3c2=O)cc1 | 91 | -2 | 97 | 0 | -7 | -3 | / | / | /
CCc1ccc(N=CC23c4ccccc4C(c4ccccc42)C2C(=O)N(c4ccc(OC)cc4)C(=O)C23)cc1 (stereo not drawn) | 81 | 2 | 81*[inhibitor] | 1 | -4 | 21 | 94 | -4 | 95
O=[N+]([O-])c1ccc(C[n+]2cccc3c4ccccc4ccc32)cc1 | 8.0*[inhibitor] | 7 | 99 | 1 | 20 | 37 | 109 | 9 | 99
SMILES | MEKK2wt PB1 HTS | ABCG2 inh | MEKK3 PB1 HTS | ABCB1 block | MEKK2 mut-MEK5 | WT yeast gro inh | MEKK2wt confirm | MEKK2mut confirm | MEKK3 confirm
Cn1c(=O)oc2cc(S(=O)(=O)N3CCN(c4ccccn4)CC3)ccc21 | 64 | -1 | 50*[inhibitor] | 0 | -9 | 8 | 108 | 13 | 111
COc1ccc(OC)c(C(c2nnnn2CCC(C)C)N2CCN(C(=O)c3ccco3)CC2)c1 (stereo not drawn) | 94 | 1 | 96 | 1 | -1 | 16 | / | / | /
Cc1ccc(/C=N/NC(=O)c2cc(C3CC3)nc3ccccc23)o1 | 109 | 8 | 107 | 0 | 5 | 2 | / | / | /
Cc1oc(-c2cccc(Cl)c2)nc1CN1CCC(C(=O)N2CCN(c3ccccc3F)CC2)CC1 | 140* | 3 | 106 | 4 | 25 | 32 | 141 | 28 | 109
Cc1ccc(C2=NN(C(=O)c3cccs3)C(c3ccccc3O)C2)cc1 (stereo not drawn) | 80 | 8 | 85 | 2 | -6 | 14 | / | / | /
Cc1nn(-c2ccccc2)c(N)c1C(c1ccc(C(C)C)cc1)c1c(C)nn(-c2ccccc2)c1N | 106 | 20 | 146* | 9 | 0 | 42 | 96 | 0 | 97
COc1ccc(C(=O)NCc2n[nH]c(=S)n2-c2ccccc2)cc1OC | -5.0*[inhibitor] | 8 | -1.0*[inhibitor] | 1 | -40 | -15 | 110 | 11 | 107
N#CCC(=O)Nc1ccc(C(=O)NCc2cccc(Cl)c2)cc1 | 90 | / | 84 | / | -7 | / | / | / | /
CCN(CC)C(=O)CSCc1cnn(-c2ccccc2)c1-n1cccc1 | 97 | 1 | 97 | 1 | -2 | 15 | / | / | /
O=C1OC(c2cccc([N+](=O)[O-])c2)C2(CCCC2)C(=O)C12CCCCC2 (stereo not drawn) | 104 | 49 | 142* | 2 | 0 | 51 | 93 | -4 | 95
O=C1C(=O)N(CCN2CCOCC2)C(c2ccccn2)/C1=C(/O)c1ccccc1 (stereo not drawn) | 0.0*[inhibitor] | -6 | 0.0*[inhibitor] | -1 | -27 | -8 | 108 | 7 | 108
CC1=[N+](C)c2ccc3ccccc3c2C1(C)C | / | 0 | 89 | 0 | 71* | 79* | 88 | 5 | 91
O=C(/C=C/c1cccs1)N1CCN(c2ccc(F)cc2)CC1 | 62*[inhibitor] | / | 76 | / | -30 | / | 100 | 0 | 100
CCNCC(=O)N1c2ccccc2CCc2ccc(NC(=O)OC(C)C)cc21 | 137* | / | 106 | / | 7 | / | 127 | 18 | 106
COc1cccc(NC(=S)N2CCN(c3ccc([N+](=O)[O-])cc3)CC2)c1 | 60*[inhibitor] | 14 | 60*[inhibitor] | 0 | -16 | 0 | 99 | -2 | 100
O=C(CCN1C(=O)c2ccccc2C1=O)N1CCC(c2ccccc2)C1 (stereo not drawn) | 98 | 1 | 98 | 1 | -4 | -7 | / | / | /
